Source: ChEMBL document CHEMBL4610124, “Novel Thienopyrimidine Inhibitors of Leishmania N-Myristoyltransferase with On-Target Activity in Intracellular Amastigotes” (J Med Chem, 2020)

Tests used:
[1] = Inhibition of Leishmania donovani NMT using p60 SRC(2 to […]) as substrate by CPM dye based fluorescence assay
[2] = system: human NMT1 versus Leishmania donovani NMT; experiment: Selectivity ratio of IC50 for human NMT1 to IC50 for Leishmania donovani NMT; format: toxicity; settings: read-out: Ratio IC50
Procedure, shortened: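 Ratio of IC₅₀ for HsNMT1 to IC₅₀ for LdNMT. Both were measured in a fluorogenic CPM assay, in which coenzyme A released by acyl transfer is detected with the thiol-reactive dye CPM.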

[3] = target: T1, Glycylpeptide N-tetradecanoyltransferase 1 (Homo sapiens, UniProt P30419); format: ADME
T1 sequence (P30419 whole entry): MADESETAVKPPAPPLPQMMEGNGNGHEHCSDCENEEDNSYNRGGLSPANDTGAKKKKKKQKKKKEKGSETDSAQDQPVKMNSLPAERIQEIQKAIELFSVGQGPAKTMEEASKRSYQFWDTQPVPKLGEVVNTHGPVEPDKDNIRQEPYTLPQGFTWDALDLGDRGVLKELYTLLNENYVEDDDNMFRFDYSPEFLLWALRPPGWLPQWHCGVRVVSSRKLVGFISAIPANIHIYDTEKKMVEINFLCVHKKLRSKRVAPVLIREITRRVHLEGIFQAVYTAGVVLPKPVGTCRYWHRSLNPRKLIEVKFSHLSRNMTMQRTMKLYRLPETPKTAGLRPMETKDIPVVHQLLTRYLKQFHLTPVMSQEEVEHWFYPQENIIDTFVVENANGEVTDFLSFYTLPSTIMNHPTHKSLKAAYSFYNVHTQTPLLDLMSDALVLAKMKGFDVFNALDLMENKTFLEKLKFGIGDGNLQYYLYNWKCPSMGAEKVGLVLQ

Leishmania donovani [4] = experiment: Antileishmanial activity against Leishmania donovani MHOM/ET/67/HU3 intracellular amastigotes measured after 72 hrs by alamar blue dye based fluorescence assay; format: functional, organism-based; settings: MHOM/ET/67/HU3, 72 h
Procedure, shortened: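 Ex vivo L. donovani LV9 amastigotes, kept by serial passage in Rag-2−/− mice, isolated from infected spleens by homogenization and saponin lysis. Plated at 4 × 10⁵ per well in RPMI with 20% heat-inactivated FCS, adenine, 20 mM MES (pH 5.5), hemin, biopterin and biotin.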

[5] = Inhibition of Leishmania major NMT using p60 SRC(2 to […]) as substrate by CPM dye based fluorescence assay
Leishmania donovani [6] = experiment: Effect on total NMT expression in Leishmania donovani MHOM/ET/67/HU3 intracellular amastigotes after 12 hrs in presence of YnMyr by Western blot analysis; format: ADME, organism-based
Procedure, shortened: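 Amastigotes from spleens of Rag-2−/− mice, isolated by saponin lysis, seeded at 7.5 × 10⁷/mL in RPMI/10% FCS with inhibitor for 1 h at 37 °C. Then resuspended in fresh medium with inhibitor plus YnMyr (50 μM final) for 12 h. Lysates were click-labelled and run on SDS-PAGE, then immunoblotted with anti-LdNMT antibody.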

| SMILES | IC50 [1] [µM] | selectivity ratio [2] | IC50 [3] [µM] | EC50 (Leishmania donovani [4]) [µM] | IC50 [5] [µM] | Activity (Leishmania donovani [6]) |
| --- | --- | --- | --- | --- | --- | --- |
| CN(C)CCCN(C)c1ncc2sccc2n1 | > 100 |  |  |  |  |  |
| CCN(C)c1nc(N(C)C2CCNCC2)nc2ccc(S(=O)(=O)Nc3c(C)nn(C)c3C)cc12 |  | 5.2 | 1.7 |  |  |  |
| CCN(C)c1nc(N(C)CCCN(C)C)nc2ccc(S(=O)(=O)Nc3c(C)nn(C)c3C)cc12 | 0.23 | 4.6 | 1.1 |  |  |  |
| CN(c1nc(N2CCC[C@H]2CC#N)c2sccc2n1)C1CCNCC1 | 0.21 | 7.8 | 1.6 |  |  |  |
| CN(CCCN(C)c1nc(N(C)CCC#N)c2sccc2n1)Cc1ccccc1 | > 100 |  |  |  |  |  |
| CCN(C)c1nc(N(C)C2CCN(C)CC2)nc2ccsc12 |  |  | 7.9 | > 50 | 0.73 |  |
| CN1CCC(N(C)c2nc(N(C)CCC#N)c3sccc3n2)CC1 | 0.34 |  | 5.7 |  | 0.2 | Non-Toxic |
| CN1CCC(N(C)c2nc(N3CCC[C@H]3CC#N)c3sccc3n2)CC1 | 0.15 | > 660 | > 100 | 19 |  |  |
| CN(CCCO)c1nc(N(C)CCC#N)c2sccc2n1 | > 100 |  |  |  |  |  |
| CC(C)CN1CCC(N(C)c2nc(N(C)CCC#N)c3sccc3n2)CC1 | 4 | > 25 | > 100 |  |  |  |
| CN(C)CCCN(C)c1nc(N(C)CCC#N)c2cc(Br)ccc2n1 | 0.35 |  |  | 17 |  |  |
| CN(CCC#N)c1nc(N(CCO)C2CCNCC2)nc2ccccc12 |  |  |  |  | 8.2 |  |
| CN(CCC#N)c1nc(N(C)C2CCOCC2)nc2ccsc12 | > 100 |  |  |  |  |  |
| CN(C)CCCN(C)c1nc(N(C)CCC#N)c2sc(C(C)(C)C)cc2n1 | 0.36 |  |  | 37 | 0.16 |  |
| CN(CCC#N)c1nc(N(C)C2CCNC2)nc2ccccc12 (centres undefined) | 5.8 |  |  |  | 4.9 |  |
| COCCN(C)c1nc(N2CCN(C)CC2)nc2ccsc12 | 23 |  |  |  |  |  |
| COC[C@@H]1CCCN1c1nc(N(C)C2CCNCC2)nc2ccsc12 | 4.3 | 1.2 | 5 |  |  |  |
| CN(CCC#N)c1nc(N(C)C2CCNCC2)nc2ccsc12 | 0.5 | 22 | 11 | > 50 |  |  |
| CN(C)CCCN(C)c1nc(N(C)CCO)c2sccc2n1 | 22 |  |  |  | 36 |  |

| SMILES | IC50 [1] [µM] | selectivity ratio [2] | IC50 [3] [µM] | EC50 (Leishmania donovani [4]) [µM] | IC50 [5] [µM] | Activity (Leishmania donovani [6]) |
| --- | --- | --- | --- | --- | --- | --- |
| COc1ccc2nc(N(C)CCCN(C)C)nc(N(C)CCC#N)c2c1 | 1.8 | > 56 | > 100 |  |  |  |
| CN(C)CCCN(C)c1nc(N2CCC[C@H]2CO)c2sccc2n1 |  |  |  | > 50 | 19 |  |
| CCN1CCC(N(C)c2nc(N(C)CCC#N)c3ccccc3n2)CC1 | 0.97 |  |  | > 50 | 0.95 |  |
| COC[C@@H]1CCCN1c1nc(N(C)C2CCN(C)CC2)nc2ccsc12 | 0.87 | > 120 | > 100 | 26 |  |  |
| CN1CCC(N(C)c2nc(N(C)CCC#N)c3sc(C(C)(C)C)cc3n2)C1 (centres undefined) |  |  |  |  |  | Non-Toxic |
| CN(CCC#N)c1nc(N(C)C2CCN(Cc3ccccc3)CC2)nc2ccsc12 | 27 |  |  |  |  |  |
| CC(C)CN(C)CCCN(C)c1nc(N(C)CCC#N)c2sccc2n1 | > 100 |  |  |  |  |  |
| CN(CCC#N)c1nc(N(C)C2CCN(Cc3ccccc3)C2)nc2cc(C(C)(C)C)sc12 (centres undefined) | 7.8 |  |  |  |  |  |
| CN1CCC(N(C)c2nc(N(C)CCC#N)c3cc(Br)ccc3n2)C1 (centres undefined) | 5.5 | > 18 | > 100 |  |  |  |
| Cc1ccccc1-c1ccc2nc(N(C)CCCN(C)C)nc(N(C)CCC#N)c2c1 | 0.67 | > 150 | > 100 |  |  |  |
| CN(CCC#N)c1nc(N(C)C2CCNC2)nc2cc(C(C)(C)C)sc12 (centres undefined) | 5.5 | > 18 | > 100 | 21 |  |  |
| CN(C)CCCN(C)c1nccc(N(C)CCC#N)n1 | > 100 |  | > 100 |  |  |  |
| COCCN(C)c1nc(N(C)CCCN(C)C)nc2ccsc12 | 44 |  |  |  |  |  |
| CN(CCC#N)c1nc(N(C)C2CCN(Cc3ccccc3)C2)nc2ccsc12 (centres undefined) | > 100 |  |  |  |  |  |
| CN(C)CCCN(C)c1nc(N(C)CCC(N)=O)c2sccc2n1 |  |  |  | > 50 | 13 |  |
| CN1CCC(N(C)c2nc(N(C)CCC#N)c3cc(Br)ccc3n2)CC1 | 0.95 | > 20 | > 100 |  |  |  |
| CN(C)CCCN(C)c1nc(N(C)CCC#N)c2cccnc2n1 | 2.4 | > 42 | > 100 |  |  |  |
| CN(C)CCCN(C)c1nc(N(C)CCC#N)c2cc(-c3ccccc3)ccc2n1 | 0.39 | > 260 | > 100 |  |  |  |
| CN(C)CCCN(C)c1nc(N(C)CCC#N)c2c(ncn2C)n1 | > 100 |  | > 100 |  |  |  |

| SMILES | IC50 [1] [µM] | selectivity ratio [2] | IC50 [3] [µM] | EC50 (Leishmania donovani [4]) [µM] | IC50 [5] [µM] | Activity (Leishmania donovani [6]) |
| --- | --- | --- | --- | --- | --- | --- |
| CN1CCC(N(C)c2nc(N(C)CCC#N)c3sc(C(C)(C)C)cc3n2)CC1 | 0.046 |  | 0.55 |  | 0.042 |  |
| COc1ccc(-c2ccc3nc(N(C)CCCN(C)C)nc(N(C)CCC#N)c3c2)c(C)c1 | 6.6 | > 15 | > 100 |  |  |  |
| CN1CCC(N(C)c2nc(N(C)CCC#N)c3ccccc3n2)C1 (centres undefined) | 9.5 |  |  | 6.6 |  | Non-Toxic |
| CN(CCC#N)c1nc(N(C)[C@H]2C[C@H]3CC[C@@H](C2)N3C)nc2ccccc12 | 16 |  | > 100 | > 50 | 13 |  |
| CN(CCC#N)c1nc(N(C)C2CCNCC2)nc2ccccc12 |  |  | > 100 | > 50 | 1.1 |  |
| CN(C)CCCN(C)c1nc(N(C)CCCO)c2sccc2n1 |  |  |  | > 50 | 40 |  |
| CN1CCN(c2nc(N(C)CCC#N)c3sccc3n2)CC1 | 30 |  |  |  |  |  |
| CN(CCC#N)c1nc(N2CCNCC2)nc2ccsc12 | 28 |  |  |  |  |  |
| COc1ccc2nc(N(C)C3CCN(C)CC3)nc(N(C)CCC#N)c2c1 | 0.5 | > 200 | > 100 |  |  |  |
| CCN(C)c1nc(N(C)C2CCN(C)CC2)nc2ccc(S(=O)(=O)Nc3c(C)nn(C)c3C)cc12 | 0.2 | 11 | 2.3 |  |  |  |
| CCN(C)c1nc(N(C)C2CCN(Cc3ccccc3)CC2)nc2ccsc12 | > 100 |  |  |  |  |  |
| CN(C)CCCN(C)c1nc(N(C)CCC#N)c2ccccc2n1 |  |  |  | > 50 | 2.1 |  |
| CC(=O)N(C)CCN(C)c1nc(N(C)CCCN(C)C)nc2ccsc12 | > 100 |  | > 100 |  |  |  |
| CNCCCN(C)c1nc(N(C)CCC#N)c2sccc2n1 | 5.2 |  |  |  |  |  |
| CN(C)CCCN(C)c1nc(N(C)CCC(=O)N(C)C)c2sccc2n1 | 54 |  |  |  |  |  |
| COc1ccc2c(N(C)CCC#N)nc(N(C)CCCN(C)C)nc2c1 | 9.5 |  |  |  |  |  |
| CN(C)CCCN(C)c1nc(N(C)CCC#N)c2sccc2n1 | 0.15 to 0.59 | > 170 | > 100 | > 50 | 2.7 |  |
| CCN(C)c1nc(N(C)CCCN(C)C)nc2ccsc12 |  | > 8 | > 100 |  | 13 |  |
